The text below walks through data of PMC8075810 (Cell Chemical Biology, 2021).

Data set [1] deals with SCoV2. Nature of the data set: SCoV2 replication in hACE2-HeLa cells, NP western blot. It is filed as cell-based, SARS-CoV2 (SZ02). The following applies: 5 μM, 48 h. On the technique in general: Immunoblotting shows a protein as a band on a membrane.
The test system of data set [2] is 10 DUBs or DUB-like proteases, including USP14 and OTUB1. Description: Inhibitor specificity assay. The data set is classed as biochemical, Human. Conditions: 19 at 10 μM, Ub-Rho substrate.
Data set [3] relates to NF-κB activation perturbed by SCoV2 PLpro. Description: NF-κB activity luciferase-reporting assay. The data set is classed as cell-based, Human.
A further data set concerns hACE2-HeLa cells. Description: Cytotoxicity, CellTiter-Glo viability assay. It is filed as cell-based, Human. The following applies: 10 μM, 72 h. An outline of the steps:
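hACE2-HeLa cells grown in DMEM with 10% FBS and penicillin-streptomycin at 37°C, 5% CO2, and passaged before confluency. 2 x 10^3 cells/well were seeded in 384-well format and exposed to test compound at a range of concentrations for 72 h. Viability was read by CellTiter-Glo luminescence.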
A general note: In ATP-based viability assays light output follows the ATP content of the culture.

The nature of data set [4]: Metabolic stability in mouse liver microsomes. It is filed as in vitro ADME. The procedure, abridged: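 It was then split into 7 aliquots, each given NADPH (3 mM solution added) or PBS alone and incubated at 37°C. Samples were diluted 1:1 with water and analysed by LC-MS.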
In general terms: Liver microsomes are a subcellular fraction often used to study metabolism.

A short description of data set [5]: Stability in mouse plasma. It is filed as in vitro ADME.
Data set [6] has as its system SCoV2. The following applies: hACE2-HeLa cells.
Data set [7] relates to SCoV2. Description: microbe, parasite or virus in culture. The following applies: Severe acute respiratory syndrome coronavirus 2, read-out: IC50 (inhibition of SCoV2 replication).

Usually half-life stands for the time needed for the level to fall by half in the phase considered. What is called IC50 is the concentration that gives 50% inhibition.

Consider `C[C@H](c1cccc2ccccc12)N1CCC(C(=O)NCc2cccc(F)c2)CC1` [Inhibitor 11, (R)-N-(3-fluorobenzyl)-1-(1-(naphthalen-1-yl)ethyl)piperidine-4-carboxamide], for which the “NP level in infected hACE2-HeLa cells” value in the data set with SCoV2 [1] is reported as “strongest”.
Regarding `C[C@H](c1cccc2ccccc12)N1CCC(C(=O)NCc2cc(F)cc(NC(=O)N3CCN(C)CC3)c2)CC1` [Inhibitor 19, (R)-N-(3-fluoro-5-((1-(1-(naphthalen-1-yl)ethyl)piperidine-4-carboxamido)methyl)phenyl)-4-methylpiperazine-1-carboxamide], the “inhibition of DUBs or DUB-like proteases” value in data set [2] is “none of these 10 proteases were significantly inhibited”. Besides, the “recovery of NF-κB activation level” value in data set [3] is “significantly recover”. Moreover, the “cytotoxicity (in words)” value in the data set on hACE2-HeLa cells is listed as “neither 17 nor 19 showed detectable cytotoxicity”. Moreover, in data set [4], the half-life at 1 μM came out at 28 min. Also, the half-life at 8.35 μM in data set [5] is over 120 min. For the same molecule, in the data set with SCoV2 [6], the “therapeutic index (CC50/IC50)” value is “over 55”. For the same molecule, the “inhibition of SCoV2 replication (in words)” value in the data set with SCoV2 [6] (spike immunostaining) was “significantly inhibit SCoV2 replication even at 400 nM”. The half-inhibitory concentration (IC50) in the data set with SCoV2 [7] turned out to be 182 nM.
